HSF1 inh = HSF1 inhibition | NIH3T3-HGL HSE-luciferase, MG132-induced, luminescence 8 h; stronger effect = lower value | activity change, negative = inhibition, % at 7.5 µM (by protocol) | 0.77% of 300,000 active;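 active = more than half of replicate wells show activity change below -50%, luminescence cut by over half; inconclusive = some wells, but at most half, below -50%; inactive = no replicate well below -50%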;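 also: luciferase reports HSF-1 transcriptional activity via heat shock element; 0% = median of DMSO wells and -100% = zero luminescence signal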
HSF-1 act = increases HSF-1 driven luciferase reporter signal | NIH3T3-HGL HSF-1 luciferase reporter, MG132, 8 h; 100% = twice DMSO control signal | activation, % at 9 µM | 1.7% of 300,000 active | AID 504408;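 active = mean replicate activation of at least 50% with a set share of replicates each reaching 50%; inconclusive = only one of those two conditions met; inactive = mean below 50% and too few replicates reaching it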;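 also: 0% = median of the neutral control wells and 100% = twice that signal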
DNA FID counter = counter-screen for HCV NS3 helicase inhibitors: DNA intercalator displacement; 0.17% of 290,000 active; DNA fluorescent intercalator displacement, fluorescence; inhibition, % at 7.9 µM; AID 1845; in the data active = inhibition above about 37%;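 also: 0% = vehicle and 100% = reference compound; higher means more ethidium bromide displaced from hairpin DNA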
HSP90 refold inh = inhibitors of HSP90 luciferase refolding in rabbit reticulocyte lysate | 0.91% of 290,000 active | inhibition, % at 5.6 µM | luciferase refolding luminescence, 3 h | AID 1789;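 active = inhibition above the screen-wide mean plus 3 SD, computed separately per campaign, cut at about 16% in these data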;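 also: 0% = DMSO wells and 100% = 60 µM geldanamycin wells; inhibitors lower the luminescence because luciferase stays unfolded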
NS3 helicase inh = HCV NS3 helicase inhibition; inhibition, % at 10.9 µM; 0.56% of 290,000 active; NS3 helicase DNA unwinding, Cy5 molecular beacon fluorescence;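 active = inhibition above the mean of all tested compounds plus 3 SD, set per campaign, cut at about 35% in these data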;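 also: 0% = DMSO wells and 100% = thioflavine S control wells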
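Test system: hepatitis C virus NS3 helicase domain fragment enzyme. Also added: annealed dual-labelled DNA beacon duplex, ATP-started. Timing: 60 min unwinding reaction at 25 °C after ATP addition. Technique: Cy5 fluorescence. Measure: % inhibition of unwinding.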
core dimer inh = HCV core protein dimerization inhibition; AID 1899; 0.33% of 300,000 active; inhibition, % at 5 µM; TR-FRET GST/Flag-core106 dimerization, 1536-well;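 active = inhibition above the mean of all tested compounds plus 3 SD, set per screening campaign, cut at about 45% in these data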
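System: GST/Flag-tagged HCV core106 proteins. Incubation: compound-protein-antibody incubation 4 h at 22.5 °C. Technique: HTRF with 340 nm excitation, 617/671 nm emission. Medium: KF-containing HEPES buffer, pH 7.45, DTT, CHAPS, BSA. Read-out: inhibition (%) from 671 over 617 nm ratio. Also added: Eu(K)-anti-GST 90 ng/mL plus XL665-anti-Flag 1 µg/mL.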
* = called active by the depositor; u = inconclusive; x = no result shown; ! = not confirmed by another sample. This is a sample that favours compounds with a hit; in the whole collection about 3.9% have one here.

SMILES | HSF1 inh | HSF-1 act | DNA FID counter | HSP90 refold inh | NS3 helicase inh | core dimer inh
O=C(COC(=O)/C=C/c1ccco1)NCc1ccccc1Cl | 4 | 5 | -15 | 2 | -4 | 3
CN1CC=C2C(C#N)=C(N)C(C#N)(C#N)C(c3cccc(Cl)c3Cl)C2C1 (centres undefined) | 63 | 113* | -3 | 0 | -12 | 3
Oc1ccc(/C=N/N(c2ccccc2)c2ccccc2)c(O)c1O | 9 | 34 | -23 | 4 | 24 | 52*
Cc1ccsc1-c1nc(CSCC(=O)NCc2ccc3c(c2)OCO3)c(C)o1 | 2 | -5 | -25 | -2 | -11 | -8
CC(C)c1nn2c(=O)cc(CSc3ccccc3NC(=O)c3ccccc3F)nc2s1 | 0 | 2 | -36 | 2 | -6 | -17
CCCc1ccc(C(=O)CCC(=O)NNC(=O)c2ccncc2)cc1 | -6 | 7 | -9 | -1 | 18 | 3
COc1ccc(-n2c(=O)c3c4c(sc3n3c(C)nnc23)CCCC4)cc1 | x | x | -1 | -1 | 9 | x
COc1cc(C(=O)Nc2cnc(NC(=O)C(C)C)cc2C)cc(OC)c1OC | 6 | 1 | -18 | 5 | 5 | -6
COc1ccc(NC(=O)Nc2ccccc2F)c(C)c1 | 0 | 23 | -4 | 0 | 6 | -7
Cc1cc(S(=O)(=O)N2CCN=C2c2ccccc2)c(C)cc1Cl | -63* | -72 | 25 | 1 | -8 | 5
Cc1c(Cl)c([N+](=O)[O-])nn1CCCC(=O)NCCc1ccccc1 | 1 | 15 | -5 | 1 | 8 | 0
c1ccc(CNc2nc3ccccc3n3cnnc23)cc1 | -5 | -1 | -1 | 16* | 8 | 8
COc1ccc(-c2cc(C(=O)Nc3ccccc3O)c3ccccc3n2)cc1OC | 43 | 71* | -28 | -1 | -1 | 0
CC(Oc1ccccc1)c1nnc(SCC(=O)NC2CC2)n1C (centres undefined) | 1 | 7 | -9 | -4 | 10 | 2
Cn1c(=O)c(/C=C/c2ccc(F)cc2)nc2ccccc21 | 46 | 60* | -7 | 8 | 7 | x
O=C(CCC(=O)N1CCOCC1)c1ccc(F)cc1 | 5 | 1 | -3 | 0 | 0 | 1
Cc1ccc(C)c(S(=O)(=O)N2CCCCC2CCNC(=O)C(=O)NCCc2ccco2)c1 (centres undefined) | 20 | 54* | x | x | x | 5
Cc1ccc(S(=O)(=O)c2nc(-c3ccc(F)cc3)oc2N2CCOCC2)cc1 | -9 | 9 | -26 | -2 | -7 | 10
COc1ccc2ccccc2c1C(O)c1nccn1C (centres undefined) | -2 | -20 | 45* | 0 | 12 | 1
Cc1ccc(C(=O)Nc2nnc(C3CCCCC3)s2)o1 | 37 | 68* | -16 | 5 | 3 | -5
O=C1N=c2ccccc2=C1c1[nH]c(=S)[nH]c1O | 3 | 36 | 8 | 3 | 15 | 2
CCCCCN1C=CC(=C2C(=O)c3ccccc3C2=O)C=C1 | -81* | -85 | -5 | 80* | 3 | 6
Cn1c(N2CCOCC2)nc(-c2ccccc2)c1-c1ccccc1 | -71* | -77 | -12 | -2 | 0 | -8
COc1ccc(OC)c(-c2cc(C(=O)N/N=C/c3ccc(F)cc3)c3ccccc3n2)c1 | 2 | -7 | x | x | x | 14
CC(=O)c1ccc(Nc2c3c(nc4ccccc24)CCCC3)cc1 | 22 | 66* | 4 | 2 | -7 | 7
SMILES | HSF1 inh | HSF-1 act | DNA FID counter | HSP90 refold inh | NS3 helicase inh | core dimer inh
Cc1ccc(S(=O)(=O)NNC(=O)c2sc3nc(C)cc(C)c3c2-n2cccc2)cc1 | 30 | 73* | -21 | 2 | -4 | 10
Cn1c(=O)oc2cc(S(=O)(=O)N3CCCC(C(=O)NCCN4CCOCC4)C3)ccc21 (centres undefined) | x | x | 3 | 30* | 13 | -23
C/C(=N\OC(=O)NC(C)C)c1sc(-c2ccc(Cl)cc2)nc1C | 27 | u | -18 | -1 | 1 | 6
COCCCC/C(=N\OCCN)c1ccc(C(F)(F)F)cc1 | -81*! | -8 | 29 | 2 | -47 | -2
O=C(CSc1ccccc1)N1CCc2ccccc21 | 43 | 59* | -10 | 5 | -2 | 10
Cc1c(O)ccc(/C(Cc2ccc3ccccc3n2)=N\O)c1O | 38 | 70* | -14 | 1 | -7 | 1
CCC1(c2ccc(Cl)cc2)NC(=S)N(c2ccc(C)cc2)N1 (centres undefined) | 28 | 61* | 1 | -1 | 8 | 1
O=[N+]([O-])c1c(Nc2ccccc2O)ccc2nonc12 | -8 | -10 | 3 | 4 | 14 | -7
COc1ccc(NC(=O)COC(=O)/C=C/c2cnc3ccccc3n2)cc1 | 3 | 24 | -2 | -1 | 0 | 10
Cc1ccc(S(=O)(=O)N/N=C/c2cccc3nccnc23)cc1 | -4 | -1 | -1 | 0 | 6 | -3
CCOC(=O)C1=C(CSc2nc3c(cc2C#N)CN(C)CC3)OC(N)=C(C#N)C1c1ccc(F)cc1 (centres undefined) | 3 | 11 | -1 | 3 | -18 | 44
Cn1cc(CN2CCC(Oc3ccc(C(=O)N4CCCCC4)cc3)CC2)cn1 | -4 | -1 | 1 | 0 | 2 | -2
O=C(NCCC1=CCCCC1)c1ccc([N+](=O)[O-])cc1 | 23 | 53* | 1 | 13 | 1 | -7
O=C1ON=C(c2ccccc2)/C1=C/c1ccco1 | 7 | 18 | -13 | -3 | 14 | 0
C[C@@H](NC(=O)c1coc(=O)c(Br)c1)c1ccccc1 | 10 | 3 | 4 | 2 | -1 | 5
CCc1ccc(C(=O)/C=C/c2ccc([N+](=O)[O-])o2)cc1 | 124 | 155* | -27 | 2 | 23 | 24
CCC(C)NC(=O)C1CCC(CNS(=O)(=O)c2ccc3c(c2)CC(C)N3C(=O)C2CC2)CC1 (centres undefined) | -3 | 9 | -42 | 0 | -4 | -4
Cc1ccc(C2NNC(=O)C2NC(=O)c2ccccc2)cc1 (centres undefined) | 35 | 65* | -2 | 2 | 2 | -3
COc1cc2c(cc1OC)CN(c1ccc(C(N)=O)cc1[N+](=O)[O-])CC2 | 0 | -10 | -13 | -1 | 6 | -1
Cn1ccnc1Sc1cc(NCCCO)c([N+](=O)[O-])c2nonc12 | -95* | -96 | 10 | 1 | -3 | 5
Cc1ccc(NC(=O)c2cc3ccccc3oc2=O)cc1S(=O)(=O)N(C)C | -89* | -91 | -3 | 38* | -3 | 5
O=C(NN1C(=O)C2CC=C(Cl)CC2C1=O)c1ccncc1 (centres undefined) | 2 | 2 | -2 | 0 | 8 | 48*
C=CCNC(=S)Nc1ccc2nsnc2c1 | 6 | 10 | 2 | -1 | 12 | -25
NS(=O)(=O)c1ccc(CCNC(=O)c2cc(-c3ccccc3)nc3ccccc23)cc1 | 21 | 64* | -15 | -5 | 13 | -21
COc1ccc(-c2cc(-c3ccc(Cl)cc3)n[nH]2)c(O)c1 | 62 | 94* | -2 | -6 | 1 | 2

Screening data from PubChem BioAssay.
